Each block holds one compound with its values, some of them ahead of it.
Legend:
[1] = Stability in rat liver microsomes after 30 mins
[2] = Stability in human liver microsomes after 30 mins
[3] = Stability in rat hepatocytes after 30 mins; assay type: ADME, cell-based, Hepatocyte; conditions: read-out: Stabilty
[4] = Unbound intrinsic clearance in mouse hepatocytes assessed per million cells; assay type: ADME, cell-based, Hepatocyte
[5] = molecular target: T1, Hepatocyte growth factor receptor (Homo sapiens, UniProt P08581); test: Inhibition of c-Met (unknown origin) using poly Glu-Tyr as substrate preincubated for 10 mins followed by ATP addition by phosphoenolpyruvate/pyruvate kinase/lactate dehydrogenase coupled radiometric assay
[6] = molecular target: T1, Hepatocyte growth factor receptor; test: Inhibition of c-MET in human SNU-5 cells measured after 6 hrs by steady-glo luciferase reporter gene assay; assay type: cell-based
[7] = Unbound intrinsic clearance in human hepatocytes assessed per million cells; assay type: ADME, cell-based, Hepatocyte
[8] = molecular target: cGMP-inhibited 3',5'-cyclic phosphodiesterase 3A (Homo sapiens, UniProt Q14432); test: Inhibition of recombinant human N-terminal GST/His-tagged PDE3A (669 to 1141 residues) expressed in baculovirus infected Sf9 insect cells using iFL-cAMP as substrate preincubated for 15 mins followed by substrate addition and measured after 40 mins by fluorescence assay
Homo sapiens = species: Homo sapiens; test: Selectivity ratio of IC50 for inhibition of recombinant human N-terminal GST/His-tagged PDE3A (669 to 1141 residues) expressed in baculovirus infected Sf9 insect cells to IC50 for inhibition of c-MET in human SNU-5 cells
[9] = AUC in dog at 12 mg/kg, po; assay type: ADME, organism-based, Canis lupus familiaris; parameters: dose 12 mg/kg; conditions: in vivo
Outline: (§1)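 For dogs, dosing was IV 0.8 mpk or PO 12 mpk, the oral formulation being 30% PG/10% Solutol/1% HPMC-AS. IV and PO parameters were obtained from the corresponding arms.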

SNU-5 [10] = test: Antitumor activity against human SNU-5 cells xenografted in SCID mouse assessed as tumor regression at 30 mg/kg qd measured 38 days post tumor implantation relative to control; assay type: functional
Outline: (§2)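 SCID mice carrying SNU-5 tumors were dosed at 3, 10 or 30 mpk. Tumor growth was compared with untreated controls as T/C. Body weight was followed through the dosing regimen.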

[11] = Half life in dog at 0.8 mg/kg, iv; assay type: ADME, organism-based, Canis lupus familiaris; conditions: in vivo; outline: as §1
SNU-5 [12] = test: Antitumor activity against human SNU-5 cells xenografted in SCID mouse assessed as tumor growth at 10 mg/kg qd measured 38 days post tumor implantation relative to control; assay type: functional; outline: as §2
[13] = Clearance in dog at 0.8 mg/kg, iv; assay type: ADME, organism-based, Canis lupus familiaris; conditions: in vivo; outline: as §1
SNU-5 [14] = test: Antitumor activity against human SNU-5 cells xenografted in SCID mouse assessed as tumor growth at 3 mg/kg qd measured 38 days post tumor implantation relative to control; assay type: functional; outline: as §2
[15] = Volume of distribution at steady state in monkey at 0.9 mg/kg, iv; assay type: ADME, organism-based, Macaca mulatta; conditions: rhesus monkey, in vivo, read-out: Vdss
[16] = Oral bioavailability in dog at 12 mg/kg; assay type: ADME, organism-based, Canis lupus familiaris; conditions: in vivo; outline: as §1
[17] = Half life in rat at 0.9 mg/kg, iv; assay type: ADME, organism-based; conditions: in vivo
Outline: (§3)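 Rats received IV 0.9 mpk or PO 2.6 mpk, the oral dose formulated in 0.5% MC/0.1% Tween 80. PK parameters were derived from the IV and PO dosing arms.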

[18] = Volume of distribution at steady state in rat at 0.9 mg/kg, iv; assay type: ADME, organism-based; conditions: in vivo, read-out: Vdss; outline: as §3
[19] = Cmax in dog at 12 mg/kg, po; assay type: ADME, organism-based, Canis lupus familiaris; parameters: route oral, dose 12 mg/kg; conditions: in vivo; outline: as §1
[20] = Clearance in mouse at 0.8 mg/kg, iv; assay type: ADME, organism-based; conditions: in vivo
Outline: (§4)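 Mice received IV 0.8 mpk or PO 13 mpk, the oral dose in 0.5% MC/0.1% Tween 80 vehicle. Parameters came from the respective IV or PO dosing.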

[21] = AUC in mouse at 13 mg/kg, po; assay type: ADME, organism-based; parameters: dose 13 mg/kg; conditions: in vivo; outline: as §4
[22] = Cmax in mouse at 13 mg/kg, po; assay type: ADME, organism-based; parameters: route oral, dose 13 mg/kg; conditions: in vivo; outline: as §4
[23] = Volume of distribution at steady state in mouse at 0.8 mg/kg, iv; assay type: ADME, organism-based; conditions: in vivo, read-out: Vdss; outline: as §4
[24] = Clearance in monkey at 0.9 mg/kg, iv; assay type: ADME, organism-based, Macaca mulatta; conditions: rhesus monkey, in vivo
[25] = Clearance in rat at 0.9 mg/kg, iv; assay type: ADME, organism-based; conditions: in vivo; outline: as §3
[26] = Half life in monkey at 0.9 mg/kg, iv; assay type: ADME, organism-based, Macaca mulatta; conditions: rhesus monkey, in vivo
[27] = Half life in mouse at 0.8 mg/kg, iv; assay type: ADME, organism-based; conditions: in vivo; outline: as §4
[28] = AUC in rat at 2.6 mg/kg, po; assay type: ADME, organism-based; parameters: dose 2.6 mg/kg; conditions: in vivo; outline: as §3
[29] = Oral bioavailability in mouse at 13 mg/kg; assay type: ADME, organism-based; conditions: in vivo; outline: as §4
[30] = Oral bioavailability in rat at 2.6 mg/kg; assay type: ADME, organism-based; conditions: in vivo; outline: as §3
[31] = Toxicity in human SNU-5 cells xenografted SCID mouse assessed as body weight loss at 30 mg/kg qd; assay type: organism-based; conditions: in vivo; outline: as §2
[32] = Volume of distribution at steady state in dog at 0.8 mg/kg, iv; assay type: ADME, organism-based, Canis lupus familiaris; conditions: in vivo, read-out: Vdss; outline: as §1
[33] = Cmax in rat at 2.6 mg/kg, po; assay type: ADME, organism-based; parameters: route oral, dose 2.6 mg/kg; conditions: in vivo; outline: as §3
SNU-5 [34] = test: Antitumor activity against human SNU-5 cells xenografted in SCID mouse assessed as tumor regression measured 38 days post tumor implantation; assay type: functional; outline: as §2
[35] = Clearance in rat at 1 mg/kg, iv; assay type: ADME, organism-based; conditions: in vivo
[36] = Half life in rat at 1 mg/kg, iv; assay type: ADME, organism-based; conditions: in vivo

T1 sequence (P08581 whole entry): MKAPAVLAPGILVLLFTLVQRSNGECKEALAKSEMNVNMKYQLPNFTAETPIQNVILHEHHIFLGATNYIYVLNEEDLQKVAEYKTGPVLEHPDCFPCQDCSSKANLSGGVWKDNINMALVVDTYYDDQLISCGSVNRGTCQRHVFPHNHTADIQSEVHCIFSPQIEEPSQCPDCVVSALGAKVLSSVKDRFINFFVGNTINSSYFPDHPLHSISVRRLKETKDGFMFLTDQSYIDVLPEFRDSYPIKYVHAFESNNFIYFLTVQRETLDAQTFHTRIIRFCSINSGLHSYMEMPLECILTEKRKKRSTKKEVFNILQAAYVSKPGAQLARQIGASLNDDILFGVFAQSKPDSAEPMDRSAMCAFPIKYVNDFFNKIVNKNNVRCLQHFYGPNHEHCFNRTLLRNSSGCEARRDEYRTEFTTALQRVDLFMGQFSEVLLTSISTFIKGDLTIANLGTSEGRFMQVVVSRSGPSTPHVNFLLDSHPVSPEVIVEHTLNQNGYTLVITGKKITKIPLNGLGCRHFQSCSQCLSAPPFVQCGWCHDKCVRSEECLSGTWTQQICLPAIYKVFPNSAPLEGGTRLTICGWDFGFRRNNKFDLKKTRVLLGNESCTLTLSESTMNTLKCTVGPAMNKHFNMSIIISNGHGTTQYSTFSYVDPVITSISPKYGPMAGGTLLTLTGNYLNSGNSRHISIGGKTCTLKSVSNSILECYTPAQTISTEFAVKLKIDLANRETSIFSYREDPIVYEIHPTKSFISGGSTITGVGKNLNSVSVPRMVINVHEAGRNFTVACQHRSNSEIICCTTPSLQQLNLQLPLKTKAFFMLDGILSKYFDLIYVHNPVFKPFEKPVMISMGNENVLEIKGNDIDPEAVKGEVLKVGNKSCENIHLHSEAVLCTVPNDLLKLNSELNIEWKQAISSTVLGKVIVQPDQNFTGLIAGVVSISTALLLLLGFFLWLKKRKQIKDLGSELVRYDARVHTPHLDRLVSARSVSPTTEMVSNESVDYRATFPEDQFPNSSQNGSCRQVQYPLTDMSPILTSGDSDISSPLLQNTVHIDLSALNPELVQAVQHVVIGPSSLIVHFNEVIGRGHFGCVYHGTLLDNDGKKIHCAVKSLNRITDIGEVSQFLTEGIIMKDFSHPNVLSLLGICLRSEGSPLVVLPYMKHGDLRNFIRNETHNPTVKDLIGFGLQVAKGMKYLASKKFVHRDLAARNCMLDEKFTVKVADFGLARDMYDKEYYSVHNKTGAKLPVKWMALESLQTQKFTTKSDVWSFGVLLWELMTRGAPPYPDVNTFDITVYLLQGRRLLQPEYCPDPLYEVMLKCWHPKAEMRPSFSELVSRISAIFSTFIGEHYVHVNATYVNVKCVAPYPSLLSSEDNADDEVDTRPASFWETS
Sequence of cGMP-inhibited 3',5'-cyclic phosphodiesterase 3A (Q14432 whole entry, the tested form may be a part): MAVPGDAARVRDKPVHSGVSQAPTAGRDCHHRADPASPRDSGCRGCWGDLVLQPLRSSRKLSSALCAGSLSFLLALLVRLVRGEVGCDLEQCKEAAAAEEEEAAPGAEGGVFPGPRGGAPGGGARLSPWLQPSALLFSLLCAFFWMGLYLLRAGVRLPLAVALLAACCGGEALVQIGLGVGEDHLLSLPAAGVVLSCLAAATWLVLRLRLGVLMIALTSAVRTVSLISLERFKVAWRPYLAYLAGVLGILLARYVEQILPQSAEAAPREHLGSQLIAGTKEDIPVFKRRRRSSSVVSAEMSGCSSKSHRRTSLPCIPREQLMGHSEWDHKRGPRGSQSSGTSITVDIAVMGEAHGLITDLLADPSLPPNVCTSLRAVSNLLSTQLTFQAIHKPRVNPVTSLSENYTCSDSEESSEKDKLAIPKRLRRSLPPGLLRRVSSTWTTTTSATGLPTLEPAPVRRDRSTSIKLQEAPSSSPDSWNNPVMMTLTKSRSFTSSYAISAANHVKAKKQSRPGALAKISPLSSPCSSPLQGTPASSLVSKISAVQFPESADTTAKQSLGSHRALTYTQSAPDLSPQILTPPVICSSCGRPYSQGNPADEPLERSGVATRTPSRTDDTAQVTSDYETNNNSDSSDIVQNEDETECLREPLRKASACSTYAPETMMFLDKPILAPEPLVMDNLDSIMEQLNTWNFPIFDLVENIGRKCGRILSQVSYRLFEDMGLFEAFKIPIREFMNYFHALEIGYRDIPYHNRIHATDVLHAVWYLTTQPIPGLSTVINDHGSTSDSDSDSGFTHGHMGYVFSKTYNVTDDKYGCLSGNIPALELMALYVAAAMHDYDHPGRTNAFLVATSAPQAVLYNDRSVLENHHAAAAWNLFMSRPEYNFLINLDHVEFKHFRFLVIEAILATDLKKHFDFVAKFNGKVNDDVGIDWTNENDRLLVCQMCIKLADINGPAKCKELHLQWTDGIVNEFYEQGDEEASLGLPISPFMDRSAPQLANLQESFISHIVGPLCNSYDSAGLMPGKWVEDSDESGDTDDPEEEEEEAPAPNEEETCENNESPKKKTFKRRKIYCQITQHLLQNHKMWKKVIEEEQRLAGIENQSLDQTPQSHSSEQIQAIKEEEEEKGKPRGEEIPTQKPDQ

Compound: Oc1ccc(Cn2cnc3ncc(-c4ccc(F)cc4)nc32)cc1
remaining at 0.5 h [1]: 56%
remaining at 0.5 h [2]: 51%

Compound: Oc1ccc(Cc2nnc3sc(Nc4cccc(Cl)c4)nn23)cc1Cl
remaining at 0.5 h [3]: 63%

Compound: Clc1cccc(Nc2nn3c(Cc4ccc5c(c4)OCO5)nnc3s2)c1
remaining at 0.5 h [3]: 64%

Compound: Oc1ccc(Cc2nnc3sc(Nc4ccccc4)nn23)cc1
remaining at 0.5 h [1]: 40%
remaining at 0.5 h [2]: 68%

Compound: Oc1ccc(Cc2nnc3ccc(-c4ccc(F)cc4)nn23)cc1
remaining at 0.5 h [1]: 32%
remaining at 0.5 h [2]: 50%

Compound: Cn1cc(Nc2nn3c(C(F)(F)c4ccc5ncccc5c4)nnc3s2)cn1
AUC [9]: 9.9 µg/h/mL
Activity (SNU-5 [10]): -23.9%
half-life [11]: 3.6 h
T/C (SNU-5 [12]): 54.2%
clearance [13]: 14 mL/min/kg
T/C (SNU-5 [14]): 16.6%
Vd [15]: 1.2 L/kg
bioavailability [16]: 66%
half-life [17]: 1.4 h
IC50 [8]: 8070 nM
Vd [18]: 0.7 L/kg
Ratio IC50 (Homo sapiens): 2020
Cmax [19]: 1300 ng/mL
clearance [20]: 21 mL/min/kg
AUC [21]: 16 µg/h/mL
Cmax [22]: 4800 ng/mL
Vd [23]: 1 L/kg
clearance [24]: 23 mL/min/kg
Ki [5]: 21 nM
IC50 [6]: 4 nM
clearance [25]: 25 mL/min/kg
half-life [26]: 2 h
half-life [27]: 1.8 h
AUC [28]: 0.6 µg/h/mL
bioavailability [29]: 100%
bioavailability [30]: 29%
Activity [31]: Non-Toxic
Vd [32]: 1.6 L/kg
Cmax [33]: 150 ng/mL
Activity (SNU-5 [34]): Dose-dependent effect

Compound: Oc1cccc(Cc2nnc3sc(Nc4cccc(Cl)c4)nn23)c1
remaining at 0.5 h [3]: 55%

Compound: Oc1ccc(Cc2nnc3n2N=C(c2ccc(F)cc2)CS3)cc1
remaining at 0.5 h [1]: 2.6%
remaining at 0.5 h [2]: 73%

Compound: Oc1ccc(Cc2nnc3sc(Nc4cccc(Cl)c4)nn23)cc1F
remaining at 0.5 h [3]: 56%

Compound: Clc1cccc(Nc2nn3c(Cn4ccc5ncccc54)nnc3s2)c1
remaining at 0.5 h [3]: 60%

Compound: Clc1cccc(Nc2nn3c(Cc4ccc5ncccc5c4)nnc3s2)c1
remaining at 0.5 h [3]: 45%

Continued, in another order:

CL free [4]: 7.4 µL/min
Ki [5]: 50 nM
IC50 [6]: 30 nM
CL free [7]: 3.2 µL/min
Compound: CC(c1ccc2ncccc2c1)c1nnc2sc(-c3cnn(C)c3)nn12 (racemic)

IC50 [8]: 3000 nM
Ki [5]: 20 nM
IC50 [6]: 5 nM
Compound: C[C@@H](c1ccc2ncccc2c1)c1nnc2sc(Nc3cnn(C)c3)nn12
Ratio IC50 (Homo sapiens): 600

IC50 [8]: 200 nM
IC50 [6]: 3 nM
Compound: Cc1nn(C)cc1-c1nn2c([C@H](C)c3ccc4ncccc4c3)nnc2s1
Ratio IC50 (Homo sapiens): 67

clearance [35]: 24.5 mL/min/kg
CL free [4]: 6.2 µL/min
half-life [36]: 1.1 h
CL free [7]: 4.8 µL/min
Compound: Cn1cc(-c2nn3c(Cc4ccc5ncccc5c4)nnc3s2)cn1

IC50 [8]: 100 nM
IC50 [6]: 3 nM
Compound: Cc1nn(C)cc1-c1nn2c([C@@H](C)c3ccc4ncccc4c3)nnc2s1
Ratio IC50 (Homo sapiens): 33

IC50 [8]: 7900 nM
CL free [4]: 7 µL/min
Ki [5]: 240 nM
IC50 [6]: 84 nM
CL free [7]: 5.8 µL/min
Compound: C[C@H](c1ccc2ncccc2c1)c1nnc2sc(-c3cnn(C)c3)nn12
Ratio IC50 (Homo sapiens): 95
